# ChEMBL document CHEMBL1154112, “Parallel synthesis of potent dopaminergic N-phenyltriazole carboxamides applying a novel click chemistry based phenol linker” (Bioorg Med Chem, 2009)
# Active and inactive are the calls of the source. No cut-off for these calls is given here.
# Molecular target: D(1A) dopamine receptor (Sus scrofa) (UniProt P50130)
# Assay: Displacement of [3H]SCH23390 from pig dopamine D1 receptor
# Summary of the method: (§1)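 Porcine striatal membranes were incubated with 0.3 nM [3H]SCH 23390 (Kd 0.95 nM). Protein was measured by Lowry against a BSA standard. Test compounds were screened at 100 nM and 1 nM in triplicate. Ki values were derived by nonlinear regression of competition curves, as means of 2–4 experiments each run in triplicate.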
# Chain of D(1A) dopamine receptor (Sus scrofa) (P50130 whole entry): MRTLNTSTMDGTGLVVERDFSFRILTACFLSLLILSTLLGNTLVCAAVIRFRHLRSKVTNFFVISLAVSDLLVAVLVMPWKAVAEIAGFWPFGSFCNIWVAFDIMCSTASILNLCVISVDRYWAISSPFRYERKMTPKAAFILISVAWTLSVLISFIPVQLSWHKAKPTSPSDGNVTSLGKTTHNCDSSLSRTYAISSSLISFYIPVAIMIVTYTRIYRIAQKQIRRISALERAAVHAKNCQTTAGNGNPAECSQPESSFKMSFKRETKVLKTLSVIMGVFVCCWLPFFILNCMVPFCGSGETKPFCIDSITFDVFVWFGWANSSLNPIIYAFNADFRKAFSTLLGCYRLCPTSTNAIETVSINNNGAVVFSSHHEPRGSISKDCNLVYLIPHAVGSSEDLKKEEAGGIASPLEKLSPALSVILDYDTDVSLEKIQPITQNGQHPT
row,Compound,Activity
1,O=C(NCCCCN1CCN(c2ccccc2Cl)CC1)c1cn(-c2ccc([N+](=O)[O-])cc2)nn1,inactive
2,COc1ccccc1N1CCN(CCNC(=O)CCCc2cn(-c3ccc([N+](=O)[O-])cc3)nn2)CC1,inactive
3,COc1ccc(-n2cc(C(=O)NCCN3CCN(c4ccccc4OC)CC3)nn2)cc1,inactive
4,COc1ccc(-n2cc(C(=O)NCCCCN3CCN(c4ccccc4Cl)CC3)nn2)cc1,inactive
5,COc1ccc(-n2cc(CCCC(=O)NCCCCN3CCN(c4ccccc4OC)CC3)nn2)cc1,inactive
6,COc1ccc(-n2cc(CCCC(=O)NCCCCN3CCN(c4cccc(Cl)c4Cl)CC3)nn2)cc1,inactive
7,COc1ccc(-n2cc(C(=O)NCCCCN3CCN(c4ccccc4OC)CC3)nn2)cc1,inactive

# Next, values leading:
row,Activity,Compound
1,inactive,O=C(CCCc1cn(-c2ccc([N+](=O)[O-])cc2)nn1)NCCCCN1CCN(c2cccc(Cl)c2Cl)CC1
2,inactive,COc1ccccc1N1CCN(CCCCNC(=O)CCCc2cn(-c3ccc([N+](=O)[O-])cc3)nn2)CC1
3,inactive,O=C(NCCCCN1CCN(c2cccc(Cl)c2Cl)CC1)c1cn(-c2ccc([N+](=O)[O-])cc2)nn1

# Molecular target: T1, D(2) dopamine receptor (Homo sapiens, UniProt P14416)
# T1 sequence (P14416 whole entry): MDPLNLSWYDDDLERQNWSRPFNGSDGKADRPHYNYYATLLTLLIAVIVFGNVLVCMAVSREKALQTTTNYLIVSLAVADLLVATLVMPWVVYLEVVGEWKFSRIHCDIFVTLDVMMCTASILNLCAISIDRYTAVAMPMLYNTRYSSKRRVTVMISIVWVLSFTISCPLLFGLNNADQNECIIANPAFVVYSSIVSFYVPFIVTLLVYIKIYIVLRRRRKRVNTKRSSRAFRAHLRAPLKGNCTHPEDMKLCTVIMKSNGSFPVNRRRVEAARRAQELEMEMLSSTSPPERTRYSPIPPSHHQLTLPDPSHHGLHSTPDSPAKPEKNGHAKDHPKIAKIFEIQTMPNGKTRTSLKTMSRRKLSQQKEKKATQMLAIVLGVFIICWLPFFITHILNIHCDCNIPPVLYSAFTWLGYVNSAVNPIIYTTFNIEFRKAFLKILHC
# Assay: Displacement of [3H]spiperone from human cloned dopamine D2-long expressed in CHO cells
# Assay type: cell-based
# Summary of the method: (§2)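 Competition binding used membranes from CHO cells expressing human D2long, D2short, D3 or D4.4, with 0.5 nM final [3H]spiperone. Screening was run at 100 nM and 1 nM test compound in triplicate. Ki values come from nonlinear regression, as means of 2–4 experiments each run in triplicate.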
row,Activity [%],Compound
1,39,COc1ccccc1N1CCN(CCCCNC(=O)CCCc2cn(-c3ccc([N+](=O)[O-])cc3)nn2)CC1
2,33,O=C(NCCCCN1CCN(c2cccc(Cl)c2Cl)CC1)c1cn(-c2ccc([N+](=O)[O-])cc2)nn1

# Molecular target: T1, D(2) dopamine receptor
# Assay: Displacement of [3H]spiperone from human cloned dopamine D2-short expressed in CHO cells
# Assay type: cell-based
# Set-up: concentration or dose not given beside the values
# Summary of the method: as §2
row,Compound,Activity [%]
1,COc1ccc(-n2cc(CCCC(=O)NCCCCN3CCN(c4ccccc4OC)CC3)nn2)cc1,33
2,COc1ccc(-n2cc(CCCC(=O)NCCCCN3CCN(c4cccc(Cl)c4Cl)CC3)nn2)cc1,43

# The next lines start with the values.
row,Activity [%],Compound
1,43,O=C(CCCc1cn(-c2ccc([N+](=O)[O-])cc2)nn1)NCCCCN1CCN(c2cccc(Cl)c2Cl)CC1
2,52,COc1ccccc1N1CCN(CCCCNC(=O)CCCc2cn(-c3ccc([N+](=O)[O-])cc3)nn2)CC1
3,53,O=C(NCCCCN1CCN(c2cccc(Cl)c2Cl)CC1)c1cn(-c2ccc([N+](=O)[O-])cc2)nn1

# Molecular target: T2, D(3) dopamine receptor (Homo sapiens, UniProt P35462)
# T2 sequence (P35462 whole entry): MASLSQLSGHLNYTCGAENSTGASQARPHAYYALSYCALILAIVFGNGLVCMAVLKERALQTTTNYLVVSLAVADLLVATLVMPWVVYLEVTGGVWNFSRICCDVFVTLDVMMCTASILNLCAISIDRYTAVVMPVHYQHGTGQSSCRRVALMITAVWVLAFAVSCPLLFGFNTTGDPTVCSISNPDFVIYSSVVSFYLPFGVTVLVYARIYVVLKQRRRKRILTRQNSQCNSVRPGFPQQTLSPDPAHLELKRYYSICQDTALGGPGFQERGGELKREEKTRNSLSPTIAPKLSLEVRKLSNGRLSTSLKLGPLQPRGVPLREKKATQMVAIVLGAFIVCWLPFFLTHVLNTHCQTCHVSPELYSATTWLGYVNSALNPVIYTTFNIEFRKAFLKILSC
# Assay: Displacement of [3H]spiperone from human cloned dopamine D3 expressed in CHO cells
# Assay type: cell-based
# Set-up: concentration or dose not given beside the values
# Summary of the method: as §2
row,Compound,Activity [%]
1,O=C(NCCCCN1CCN(c2ccccc2Cl)CC1)c1cn(-c2ccc([N+](=O)[O-])cc2)nn1,61
2,COc1ccc(-n2cc(C(=O)NCCCCN3CCN(c4ccccc4Cl)CC3)nn2)cc1,58
3,COc1ccc(-n2cc(CCCC(=O)NCCCCN3CCN(c4ccccc4OC)CC3)nn2)cc1,46
4,COc1ccc(-n2cc(CCCC(=O)NCCCCN3CCN(c4cccc(Cl)c4Cl)CC3)nn2)cc1,71
5,COc1ccc(-n2cc(C(=O)NCCCCN3CCN(c4ccccc4OC)CC3)nn2)cc1,57

# Continued, values first:
row,Activity [%],Compound
1,76,O=C(CCCc1cn(-c2ccc([N+](=O)[O-])cc2)nn1)NCCCCN1CCN(c2cccc(Cl)c2Cl)CC1
2,51,COc1ccccc1N1CCN(CCCCNC(=O)CCCc2cn(-c3ccc([N+](=O)[O-])cc3)nn2)CC1
3,95,O=C(NCCCCN1CCN(c2cccc(Cl)c2Cl)CC1)c1cn(-c2ccc([N+](=O)[O-])cc2)nn1

# Species: Sus scrofa
# Assay: Displacement of [3H]prazosin from pig alpha-1 adrenergic receptor
# Set-up: concentration or dose not given beside the values
# Summary of the method: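 Porcine cortical membranes at 55 µg protein per tube, [3H]prazosin as radioligand (Kd 0.06 nM). Ki obtained by non-linear regression of competition curves, means of 2–4 experiments each run in triplicate; screening run at 10 µM, 100 nM and 1 nM test compound in triplicate.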
row,Compound,Activity [%]
1,O=C(NCCCCN1CCN(c2ccccc2Cl)CC1)c1cn(-c2ccc([N+](=O)[O-])cc2)nn1,61
2,COc1ccccc1N1CCN(CCNC(=O)CCCc2cn(-c3ccc([N+](=O)[O-])cc3)nn2)CC1,43
3,COc1ccc(-n2cc(C(=O)NCCN3CCN(c4ccccc4OC)CC3)nn2)cc1,56
4,COc1ccc(-n2cc(C(=O)NCCCCN3CCN(c4ccccc4Cl)CC3)nn2)cc1,55
5,COc1ccc(-n2cc(CCCC(=O)NCCCCN3CCN(c4ccccc4OC)CC3)nn2)cc1,72
6,COc1ccc(-n2cc(C(=O)NCCCCN3CCN(c4ccccc4OC)CC3)nn2)cc1,64

# Continued, values first:
row,Activity [%],Compound
1,83,COc1ccccc1N1CCN(CCCCNC(=O)CCCc2cn(-c3ccc([N+](=O)[O-])cc3)nn2)CC1
2,48,O=C(NCCCCN1CCN(c2cccc(Cl)c2Cl)CC1)c1cn(-c2ccc([N+](=O)[O-])cc2)nn1

# Molecular target: D(1A) dopamine receptor (Sus scrofa, UniProt P50130)
# Sequence (P50130 whole entry): as the sequence (P50130 whole entry) above
# Assay: Binding affinity to pig dopamine D1 receptor
# Summary of the method: as §1
row,Ki [µM],Compound
1,2.2,O=C(CCCc1cn(-c2ccc([N+](=O)[O-])cc2)nn1)NCCCCN1CCN(c2cccc(Cl)c2Cl)CC1
2,1.8,COc1ccc(-n2cc(CCCC(=O)NCCCCN3CCN(c4cccc(Cl)c4Cl)CC3)nn2)cc1
3,0.81,O=C(NCCCCN1CCN(c2cccc(Cl)c2Cl)CC1)c1cn(-c2ccc([N+](=O)[O-])cc2)nn1

# Molecular target: T1, D(2) dopamine receptor
# Assay: Binding affinity to human cloned dopamine D2-long expressed in CHO cells
# Assay type: cell-based
# Summary of the method: as §2
row,Ki [µM],Compound
1,0.083,O=C(CCCc1cn(-c2ccc([N+](=O)[O-])cc2)nn1)NCCCCN1CCN(c2cccc(Cl)c2Cl)CC1
2,0.12,COc1ccc(-n2cc(CCCC(=O)NCCCCN3CCN(c4cccc(Cl)c4Cl)CC3)nn2)cc1
3,0.049,O=C(NCCCCN1CCN(c2cccc(Cl)c2Cl)CC1)c1cn(-c2ccc([N+](=O)[O-])cc2)nn1

# Molecular target: T1, D(2) dopamine receptor
# Assay: Binding affinity to human cloned dopamine D2-short expressed in CHO cells
# Assay type: cell-based
# Summary of the method: as §2
row,Ki [µM],Compound
1,0.047,O=C(CCCc1cn(-c2ccc([N+](=O)[O-])cc2)nn1)NCCCCN1CCN(c2cccc(Cl)c2Cl)CC1
2,0.042,COc1ccc(-n2cc(CCCC(=O)NCCCCN3CCN(c4cccc(Cl)c4Cl)CC3)nn2)cc1
3,0.053,O=C(NCCCCN1CCN(c2cccc(Cl)c2Cl)CC1)c1cn(-c2ccc([N+](=O)[O-])cc2)nn1

# Molecular target: T2, D(3) dopamine receptor
# Assay: Binding affinity to human cloned dopamine D3 expressed in CHO cells
# Assay type: cell-based
row,Ki [µM],Compound
1,0.0057,O=C(CCCc1cn(-c2ccc([N+](=O)[O-])cc2)nn1)NCCCCN1CCN(c2cccc(Cl)c2Cl)CC1
2,0.0093,COc1ccc(-n2cc(CCCC(=O)NCCCCN3CCN(c4cccc(Cl)c4Cl)CC3)nn2)cc1
3,0.001,O=C(NCCCCN1CCN(c2cccc(Cl)c2Cl)CC1)c1cn(-c2ccc([N+](=O)[O-])cc2)nn1

# Molecular target: T3, D(4) dopamine receptor (Homo sapiens, UniProt P21917)
# T3 sequence (P21917 whole entry): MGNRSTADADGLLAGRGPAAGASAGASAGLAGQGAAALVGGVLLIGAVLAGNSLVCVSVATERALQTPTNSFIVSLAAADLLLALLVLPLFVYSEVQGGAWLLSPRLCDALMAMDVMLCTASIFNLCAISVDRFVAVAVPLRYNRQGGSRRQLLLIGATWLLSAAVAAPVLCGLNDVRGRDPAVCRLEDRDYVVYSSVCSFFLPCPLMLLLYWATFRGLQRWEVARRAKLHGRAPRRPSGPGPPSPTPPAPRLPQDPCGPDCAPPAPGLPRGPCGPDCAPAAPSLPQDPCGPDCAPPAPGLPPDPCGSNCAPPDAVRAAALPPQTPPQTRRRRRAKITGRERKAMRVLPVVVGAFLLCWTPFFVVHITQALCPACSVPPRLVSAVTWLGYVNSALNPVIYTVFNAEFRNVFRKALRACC
# Assay: Binding affinity to human cloned dopamine D4.4 expressed in CHO cells
# Assay type: cell-based
row,Ki [µM],Compound
1,0.24,O=C(CCCc1cn(-c2ccc([N+](=O)[O-])cc2)nn1)NCCCCN1CCN(c2cccc(Cl)c2Cl)CC1
2,0.2,COc1ccc(-n2cc(CCCC(=O)NCCCCN3CCN(c4cccc(Cl)c4Cl)CC3)nn2)cc1
3,0.28,O=C(NCCCCN1CCN(c2cccc(Cl)c2Cl)CC1)c1cn(-c2ccc([N+](=O)[O-])cc2)nn1

# Molecular target: not listed separately
# Assay: Binding affinity to pig alpha-1 adrenergic receptor
# Set-up: species or system Sus scrofa
# Summary of the method: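 Alpha1 binding used porcine cortical membranes with [3H]prazosin (KD 0.06 nM). Protein was measured by Lowry against a BSA standard. Ki came from nonlinear regression of competition curves, as the mean of 2–4 experiments each run in triplicate.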
row,Ki [µM],Compound
1,0.028,O=C(CCCc1cn(-c2ccc([N+](=O)[O-])cc2)nn1)NCCCCN1CCN(c2cccc(Cl)c2Cl)CC1
2,0.042,COc1ccc(-n2cc(CCCC(=O)NCCCCN3CCN(c4cccc(Cl)c4Cl)CC3)nn2)cc1
3,0.017,O=C(NCCCCN1CCN(c2cccc(Cl)c2Cl)CC1)c1cn(-c2ccc([N+](=O)[O-])cc2)nn1
